According to ChEMBL document CHEMBL3751814, “6-Methylpurine derived sugar modified nucleosides: Synthesis and in vivo antitumor activity in D54 tumor expressing M64V-Escherichia coli purine nucleoside phosphorylase” (Eur J Med Chem, 2016):
The source made the active and inactive calls. No cut-off for these calls is given here.

Columns and labels:
[1] = Terminal half life of compound in mouse plasma at 67 mg/kg, ip by reverse phase HPLC analysis; type: ADME, organism-based; settings: read-out: beta t1/2
[2] = target: T1, Purine nucleoside phosphorylase (Homo sapiens, UniProt P00491); assay: Prodrug activation assessed as recombinant human PNP-mediated compound cleavage at 100 uM by reverse phase HPLC analysis
T1 sequence (P00491 whole entry): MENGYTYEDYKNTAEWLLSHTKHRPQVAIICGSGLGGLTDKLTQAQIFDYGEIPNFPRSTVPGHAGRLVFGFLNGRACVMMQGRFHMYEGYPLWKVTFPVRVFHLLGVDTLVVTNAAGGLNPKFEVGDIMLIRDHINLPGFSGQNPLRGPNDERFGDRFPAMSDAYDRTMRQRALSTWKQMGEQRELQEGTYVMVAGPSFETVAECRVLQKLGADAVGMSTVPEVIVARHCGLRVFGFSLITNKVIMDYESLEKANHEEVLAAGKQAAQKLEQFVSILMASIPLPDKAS
How it was run: (§1)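 Cleavage assay: 100 µM substrate in 50 mM potassium phosphate pH 7.4, with enzyme amount adjusted for a linear rate, at 25°C; aliquots at 0, 0.25, 0.5, 1, 2 h, stopped by boiling, filtered. Reverse-phase C-18 HPLC, 50 mM ammonium dihydrogen phosphate pH 4.5 with 1.25–5% acetonitrile, 254 nm detection. Specific activity = nmol product/mg protein/time. Detection limit 1 nmol/mg/hr; mean of at least two experiments.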

[3] = target: T2, S-methyl-5'-thioadenosine phosphorylase (Homo sapiens, UniProt Q13126); assay: Prodrug activation assessed as recombinant human MTAP-mediated compound cleavage at 100 uM by reverse phase HPLC analysis; how it was run: as §1
T2 sequence (Q13126 whole entry): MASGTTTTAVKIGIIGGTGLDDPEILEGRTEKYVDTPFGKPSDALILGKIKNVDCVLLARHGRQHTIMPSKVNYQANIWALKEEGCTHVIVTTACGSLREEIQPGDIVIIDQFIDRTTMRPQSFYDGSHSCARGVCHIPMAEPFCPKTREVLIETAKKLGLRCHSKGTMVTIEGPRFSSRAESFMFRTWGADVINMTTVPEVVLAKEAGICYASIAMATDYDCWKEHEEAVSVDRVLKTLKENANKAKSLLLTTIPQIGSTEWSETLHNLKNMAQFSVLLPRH

[4] = Prodrug activation assessed as recombinant Escherichia coli PNP-mediated compound cleavage at 100 uM by reverse phase HPLC analysis
How it was run: as §1, with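 “filtered.” for “filtered. Reverse-phase C-18 HPLC, 50 mM ammonium dihydrogen phosphate pH 4.5 with 1.25–5% acetonitrile, 254 nm detection.”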

[5] = Prodrug activation assessed as recombinant Escherichia coli PNP M64V mutant-mediated compound cleavage at 100 uM by reverse phase HPLC analysis
[6] = Prodrug activation assessed as recombinant Trichomonas vaginalis PNP-mediated compound cleavage at 100 uM by reverse phase HPLC analysis; how it was run: as §1
[7] = target: Purine nucleoside phosphorylase (Sulfolobus solfataricus (strain ATCC 35092 / DSM 1617 / JCM 11322 /P2), UniProt P50389); assay: Prodrug activation assessed as recombinant Sulfolobus solfataricus MTAP-mediated compound cleavage at 100 uM by reverse phase HPLC analysis; settings: saccharolobus solfataricus; how it was run: as §1
Chain of Purine nucleoside phosphorylase (Sulfolobus solfataricus (strain ATCC 35092 / DSM 1617 / JCM 11322 /P2), UniProt P50389) (P50389 whole entry): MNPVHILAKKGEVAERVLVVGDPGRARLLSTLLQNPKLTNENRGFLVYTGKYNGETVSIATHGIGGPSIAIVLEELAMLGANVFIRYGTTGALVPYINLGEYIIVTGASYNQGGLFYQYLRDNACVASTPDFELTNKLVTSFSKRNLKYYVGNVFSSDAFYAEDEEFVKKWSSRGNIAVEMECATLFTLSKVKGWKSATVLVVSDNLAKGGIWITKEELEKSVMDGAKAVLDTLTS

[8] = target: 5'-methylthioadenosine/S-adenosylhomocysteine nucleosidase (Escherichia coli O157:H7, UniProt P0AF14); assay: Prodrug activation assessed as recombinant Escherichia coli SAH/MTA hydrolase-mediated compound cleavage at 100 uM by reverse phase HPLC analysis
Chain of 5'-methylthioadenosine/S-adenosylhomocysteine nucleosidase (P0AF14 whole entry): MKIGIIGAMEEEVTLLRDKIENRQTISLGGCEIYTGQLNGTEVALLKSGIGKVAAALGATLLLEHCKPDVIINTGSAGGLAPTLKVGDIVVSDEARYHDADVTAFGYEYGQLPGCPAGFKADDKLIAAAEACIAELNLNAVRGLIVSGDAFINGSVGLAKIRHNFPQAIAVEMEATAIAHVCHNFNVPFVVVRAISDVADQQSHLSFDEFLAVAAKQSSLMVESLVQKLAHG
How it was run: (§2)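 Reactions held 50 mM potassium phosphate (pH 7.4) and 100 µM substrate at 25°C. Enzyme was titrated to keep cleavage linear: native F. tularensis PNP from crude extract or recombinant E. coli SAH/MTA hydrolase. Samples were taken at 0–2 h and stopped by boiling. Base and nucleoside were resolved by C18 reverse-phase HPLC at 254 nm. Activity is nmol/mg protein/hr, the average of at least two experiments; detection limit is 1 nmol/mg/hr.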

[9] = Prodrug activation assessed as Francisella tularensis PNP-mediated compound cleavage at 100 uM by reverse phase HPLC analysis; how it was run: as §2
[10] = Prodrug activation in human D54MG cells expressing Escherichia coli PNP xenografted in nude mouse assessed as Escherichia coli PNP-mediated compound cleavage per mg of tumor tissue; settings: in vivo
[11] = Antitumor activity against human D54MG cells expressing Escherichia coli PNP xenografted in mouse assessed as time for tumor growth delay at 67 mg/kg; type: functional
[12] = Antitumor activity against human D54MG cells expressing Escherichia coli PNP xenografted in nude mouse assessed as time for tumor growth delay at 33 mg/kg; type: functional
D54MG = assay: Antitumor activity against human D54MG cells expressing Escherichia coli PNP M64V mutant xenografted in nude mouse assessed as inhibition of tumor growth at 10 and 20 mg/kg, administered via peritoneal cavity 5 times a day (every 2 hrs) for 3 consecutive days measured on day 17 to 19 after tumor implantation; type: functional, organism-based
How it was run: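 Xenograft: parental and M64V-PNP-transduced D54MG human glioma cells mixed so 10% express M64V; 2 x 10⁷ total cells injected sc into flanks of nu/nu nude mice. At ~300 mg tumors (day 17), ip dosing 5 times daily (every 2 h) for 3 consecutive days at 5, 10 or 20 mg/kg; 6 mice/group. Tumors measured with calipers twice weekly; weight = length x width²/2; mean and SEM.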

[13] = Terminal half life of compound in mouse at 100 mg/kg, ip by reverse phase HPLC analysis; type: ADME, organism-based; settings: in vivo, read-out: beta t1/2
[14] = Prodrug activation in human D54MG cells expressing Escherichia coli PNP M64V mutant xenografted in nude mouse assessed as Escherichia coli PNP M64V mutant-mediated compound cleavage per mg of tumor tissue at 5-20 mg/kg administered via peritoneal cavity 5 times a day (every 2 hrs) for 3 consecutive days measured on day 17; type: organism-based; settings: in vivo, ip
How it was run: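 Tumor extracts were taken from mice bearing D54 xenografts with 10% M64V-PNP-expressing cells, removed at start of treatment (day 17). Cleavage of the prodrug substrate was reported as nmoles cleaved/mg-hr; N = 3.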

[15] = Antitumor activity against human D54MG cells expressing Escherichia coli PNP M64V mutant xenografted in mouse assessed as time for tumor growth delay at maximum tolerated dose; type: functional
How it was run: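 Subcutaneous flank xenografts in nude mice (nu/nu) used a 90/10 mix of parental and M64V PNP-transduced D54MG glioma cells (2 x 10⁷ total cells). Starting on day 17, when tumors were about 300 mg, mice received ip doses of 5, 10 or 20 mg/kg five times daily (every 2 h) for 3 days, with 6 mice per group. Calipers were read twice weekly and weight was taken as length x width²/2.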

Row | Compound | half-life [1] [min] | Drug metabolism [2] [nmol/mg/h] | Drug metabolism [3] [nmol/mg/h] | Drug metabolism [4] [nmol/mg/h] | Drug metabolism [5] [nmol/mg/h] | Drug metabolism [6] [nmol/mg/h] | Drug metabolism [7] [nmol/mg/h] | Drug metabolism [8] [nmol/mg/h] | Drug metabolism [9] [nmol/mg/h] | Drug metabolism [10] [nmol/mg/h] | Time [11] [days] | Time [12] [days] | inhibition (D54MG) | half-life [13] [min] | Drug metabolism [14] [nmol/mg/h] | Time [15] [days]
1 | Cc1ncnc2c1ncn2[C@H]1C[C@H](O)[C@@H](CO)O1 | 14 | 35 | < 1 | 528000 | 593000 | 484000 | 12000 | 30 | 3900 | 40 | 22 | 22 |  |  |  | 
2 | Cc1ncnc2c1ncn2[C@@H]1O[C@H](CO)[C@@H](O)[C@H]1O |  | 12 |  | 96000 | 176000 | 155000 | 4000 | 290 | 4800 |  |  |  |  |  |  | 
3 | Nc1ncnc2c1ncn2[C@@H]1O[C@H](CO)[C@@H](O)[C@H]1O [ADENOSINE] |  |  | 596 |  |  | 501000 | 57000 | 2100 | 2100 |  |  |  |  |  |  | 
4 | Cc1ncnc2c1ncn2[C@@H]1O[C@H]([C@H](C)O)[C@@H](O)[C@H]1O |  | < 1 | 4 | 915 | 86000 | 8400 | 1500 | 51 | 100 |  |  |  | Active | 21 | 365 | >32
5 | OC[C@H]1O[C@@H](n2cnc3c(O)ncnc32)[C@H](O)[C@@H]1O [INOSINE] |  | 391000 |  | 342000 |  | 154000 | 84000 |  | 2000 |  |  |  |  |  |  | 
6 | Cc1ncnc2c1ncn2[C@@H]1O[C@@H](CO)[C@@H](O)[C@H]1O |  |  | < 1 | 218 | 10000 | 10000 | 1400 | 36 | 180 |  |  |  |  |  |  | 
